The source of these data is ChEMBL document CHEMBL3352291, “Synthesis and structure-activity relationship of thiobarbituric acid derivatives as potent inhibitors of urease” (Bioorg Med Chem, 2014).

This experiment can be described thus: Inhibition of Bacillus pasteurii urease using urea substrate assessed as reduction in ammonia production after 15 mins by indophenol's method. Further details: species or system Sporosarcina pasteurii. The method in brief: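 One unit of B. pasteurii urease in buffer containing 100 mM urea, incubated with test compound (added as 1 mM solution) at 30 °C for 15 min. Ammonia was measured by the indophenol method: phenol reagent and alkali reagent were added, and the increase in absorbance at 630 nm was read after 50 min on a plate reader.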
As to `O=C1NC(=S)NC(=O)C1=Cc1c[nH]c2ccccc12`, the IC50 is 171 µM.

Take `CN(C)c1ccc(C=C2C(=O)NC(=S)NC2=O)cc1`: the IC50 came out at 58.5 µM.

As for `O=C1NC(=S)NC(=O)C1=Cc1ccc(O)cc1O`, the IC50 is 32.1 µM.

`O=C1NC(=S)NC(=O)C1=Cc1ccc(O)c(O)c1`: the IC50 stood at 1.61 µM.

Turning to `COc1ccc(C=C2C(=O)NC(=S)NC2=O)cc1O`, the IC50 amounted to 22.8 µM.

On to `O=C1NC(=S)NC(=O)C1=Cc1ccc(O)c(O)c1O`, for which the IC50 is 25.2 µM.

Consider `COc1cc(C=C2C(=O)NC(=S)NC2=O)cc(OC)c1O`, for which the IC50 was found to be 46.5 µM.

`COc1cc(Br)c(C=C2C(=O)NC(=S)NC2=O)cc1OC`: the IC50 was found to be 47.3 µM.

On to `O=C1NC(=S)NC(=O)C1=Cc1cccs1`, for which the IC50 was 21.5 µM.

Take `CSc1ccc(C=C2C(=O)NC(=S)NC2=O)cc1`: the IC50 amounted to 18.1 µM.

Take `O=C1NC(=S)NC(=O)C1=Cc1c(Cl)c2cc(Br)ccc2oc1=O`: the IC50 amounted to 62.8 µM.

For `O=C1NC(=S)NC(=O)C1=Cc1ccncc1`, the IC50 came out at 16 µM.

Regarding `Cc1cccc(C=C2C(=O)NC(=S)NC2=O)n1`, the IC50 came to 16 µM.

On to `COc1cc(C=C2C(=O)NC(=S)NC2=O)c(OC)cc1Br`, for which the IC50 is 43.3 µM.

`COc1cc(C=C2C(=O)NC(=S)NC2=O)cc(I)c1O`: the IC50 amounted to 42.5 µM.

`O=C1NC(=S)NC(=O)C1C=C1c2ccccc2Cc2ccccc21`: the IC50 is 137 µM.

On to `O=C1NC(=S)NC(=O)C1=Cc1cc(Cl)cc(Cl)c1O`, for which the IC50 was determined as 50.3 µM.

As to `Nc1ccccc1C=C1C(=O)NC(=S)NC1=O`, the IC50 is 32.3 µM.

As for `O=C1NC(=S)NC(=O)C1=Cc1ccc(C=C2C(=O)NC(=S)NC2=O)cc1`, the IC50 amounted to 6.7 µM.

Consider `O=C1NC(=S)NC(=O)C1=Cc1cc(Br)c(O)c(Br)c1`, for which the IC50 is 10.6 µM.

For the compound `Cc1ccccc1C=C1C(=O)NC(=S)NC1=O`, the half-inhibitory concentration (IC50) was found to be 42.1 µM.

`CCOc1ccc(C=C2C(=O)NC(=S)NC2=O)cc1`: the IC50 was found to be 29.4 µM.

With `COc1cccc(C=C2C(=O)NC(=S)NC2=O)c1O`, the IC50 is 19.2 µM.

`Cc1ccc(C=C2C(=O)NC(=S)NC2=O)o1`: the half-inhibitory concentration (IC50) turned out to be 18.2 µM.

Consider `COc1ccc(O)c(C=C2C(=O)NC(=S)NC2=O)c1`, for which the IC50 came to 32.7 µM.

Regarding `O=C1NC(=S)NC(=O)C1=Cc1c(O)ccc2ccccc12`, the IC50 came to 21.4 µM.

For the compound `COc1ccc(C=C2C(=O)NC(=S)NC2=O)cc1OC`, the IC50 came to 14.3 µM.

In the case of `NC(N)=S` [THIOUREA], the concentration for half-maximal inhibition (IC50) is 21 µM.
